One experiment concerns MCF7. The experiment in a line: Growth inhibition of human MCF7 cells after 96 hrs by sulphorhodamine B assay. It is filed as functional. Particulars: MCF7, 96 h. In outline:
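SRB growth assay; MCF7 and WI38 seeded 4000 cells/well, A549 2000 cells/well, attached overnight, then exposed to freshly made drug solutions (0.1 to 50 μM) for 96 h. Fixed with cold 10% TCA, stained with 0.4% SRB; absorbance at 540 nm as percent of untreated control, IC50 from mean absorbance.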
Background: Sulforhodamine B stains cellular protein and so reports cell mass.

The target in a further experiment is T1, Histone deacetylase 7 (Homo sapiens, UniProt Q8WUI4).
T1 sequence (Q8WUI4 whole entry): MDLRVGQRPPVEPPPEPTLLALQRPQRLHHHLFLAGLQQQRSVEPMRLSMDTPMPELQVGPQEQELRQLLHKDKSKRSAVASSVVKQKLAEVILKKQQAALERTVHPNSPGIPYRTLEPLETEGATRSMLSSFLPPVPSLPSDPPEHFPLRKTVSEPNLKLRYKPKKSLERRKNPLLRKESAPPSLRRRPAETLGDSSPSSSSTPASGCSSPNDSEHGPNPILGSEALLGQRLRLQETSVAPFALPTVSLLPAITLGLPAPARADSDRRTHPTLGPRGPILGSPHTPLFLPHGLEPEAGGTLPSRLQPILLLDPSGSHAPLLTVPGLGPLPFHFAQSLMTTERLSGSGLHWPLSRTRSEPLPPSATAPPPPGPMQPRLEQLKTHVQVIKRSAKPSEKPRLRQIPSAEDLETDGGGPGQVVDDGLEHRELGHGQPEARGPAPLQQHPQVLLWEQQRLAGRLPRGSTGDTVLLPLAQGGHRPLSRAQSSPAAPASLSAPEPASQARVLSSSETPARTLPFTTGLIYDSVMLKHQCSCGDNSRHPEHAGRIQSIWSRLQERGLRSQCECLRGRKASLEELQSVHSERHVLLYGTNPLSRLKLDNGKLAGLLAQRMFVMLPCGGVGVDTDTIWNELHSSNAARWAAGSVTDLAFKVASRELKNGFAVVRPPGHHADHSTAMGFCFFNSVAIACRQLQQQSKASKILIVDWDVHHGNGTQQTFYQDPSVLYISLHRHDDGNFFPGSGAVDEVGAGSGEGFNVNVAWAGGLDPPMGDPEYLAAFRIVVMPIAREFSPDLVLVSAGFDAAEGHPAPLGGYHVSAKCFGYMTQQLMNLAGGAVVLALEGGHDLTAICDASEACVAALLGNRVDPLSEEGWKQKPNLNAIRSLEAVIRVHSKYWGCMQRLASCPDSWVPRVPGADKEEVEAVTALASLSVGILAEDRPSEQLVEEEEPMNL
The experiment in a line: Inhibition of human recombinant HDAC7 using Boc-lys(Ac)-AMC as substrate preincubated for 20 mins with substrate measured after 60 mins by fluorescence analysis.

The next experiment concerns the target Histone deacetylase 1 (Homo sapiens, UniProt Q13547). The experiment in a line: Inhibition of human recombinant HDAC1 using Boc-lys(Ac)-AMC as substrate preincubated for 20 mins with substrate measured after 60 mins by fluorescence analysis.
In experiment [1] the target is T2, Histone deacetylase-like amidohydrolase (Alcaligenes sp. (strain DSM 11172) (Bordetella sp. (strain FB188)), UniProt Q70I53).
T2 sequence (Q70I53 whole entry): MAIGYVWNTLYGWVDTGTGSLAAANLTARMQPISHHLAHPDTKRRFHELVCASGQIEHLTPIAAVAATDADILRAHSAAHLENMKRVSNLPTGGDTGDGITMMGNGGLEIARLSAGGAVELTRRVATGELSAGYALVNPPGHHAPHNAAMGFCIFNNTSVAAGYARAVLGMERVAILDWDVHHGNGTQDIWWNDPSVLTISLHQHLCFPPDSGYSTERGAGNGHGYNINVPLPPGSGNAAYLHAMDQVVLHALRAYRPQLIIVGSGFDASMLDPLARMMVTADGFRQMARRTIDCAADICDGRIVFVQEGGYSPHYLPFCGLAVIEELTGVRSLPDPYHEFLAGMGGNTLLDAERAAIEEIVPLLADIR
The experiment in a line: Inhibition of Bordetella sp. (strain FB188) N-terminus His-tagged HDAH expressed in Escherichia coli BL21 (DE3). The arrangement: species or system Alcaligenaceae bacterium FB188. In outline:
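Recombinant N-terminal His6-tagged HDAH from Bordetella strain FB188, expressed in E. coli BL21, purified on zinc-loaded His-Trap column, eluted with 500 mM imidazole, dialyzed into assay buffer (>98% pure by SDS-PAGE). Tested directly against compounds; thiols generated in situ from disulfides with TCEP.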

For experiment [2], the target named is T3, Protein deacetylase HDAC6 (Homo sapiens, UniProt Q9UBN7).
T3 sequence (Q9UBN7 whole entry): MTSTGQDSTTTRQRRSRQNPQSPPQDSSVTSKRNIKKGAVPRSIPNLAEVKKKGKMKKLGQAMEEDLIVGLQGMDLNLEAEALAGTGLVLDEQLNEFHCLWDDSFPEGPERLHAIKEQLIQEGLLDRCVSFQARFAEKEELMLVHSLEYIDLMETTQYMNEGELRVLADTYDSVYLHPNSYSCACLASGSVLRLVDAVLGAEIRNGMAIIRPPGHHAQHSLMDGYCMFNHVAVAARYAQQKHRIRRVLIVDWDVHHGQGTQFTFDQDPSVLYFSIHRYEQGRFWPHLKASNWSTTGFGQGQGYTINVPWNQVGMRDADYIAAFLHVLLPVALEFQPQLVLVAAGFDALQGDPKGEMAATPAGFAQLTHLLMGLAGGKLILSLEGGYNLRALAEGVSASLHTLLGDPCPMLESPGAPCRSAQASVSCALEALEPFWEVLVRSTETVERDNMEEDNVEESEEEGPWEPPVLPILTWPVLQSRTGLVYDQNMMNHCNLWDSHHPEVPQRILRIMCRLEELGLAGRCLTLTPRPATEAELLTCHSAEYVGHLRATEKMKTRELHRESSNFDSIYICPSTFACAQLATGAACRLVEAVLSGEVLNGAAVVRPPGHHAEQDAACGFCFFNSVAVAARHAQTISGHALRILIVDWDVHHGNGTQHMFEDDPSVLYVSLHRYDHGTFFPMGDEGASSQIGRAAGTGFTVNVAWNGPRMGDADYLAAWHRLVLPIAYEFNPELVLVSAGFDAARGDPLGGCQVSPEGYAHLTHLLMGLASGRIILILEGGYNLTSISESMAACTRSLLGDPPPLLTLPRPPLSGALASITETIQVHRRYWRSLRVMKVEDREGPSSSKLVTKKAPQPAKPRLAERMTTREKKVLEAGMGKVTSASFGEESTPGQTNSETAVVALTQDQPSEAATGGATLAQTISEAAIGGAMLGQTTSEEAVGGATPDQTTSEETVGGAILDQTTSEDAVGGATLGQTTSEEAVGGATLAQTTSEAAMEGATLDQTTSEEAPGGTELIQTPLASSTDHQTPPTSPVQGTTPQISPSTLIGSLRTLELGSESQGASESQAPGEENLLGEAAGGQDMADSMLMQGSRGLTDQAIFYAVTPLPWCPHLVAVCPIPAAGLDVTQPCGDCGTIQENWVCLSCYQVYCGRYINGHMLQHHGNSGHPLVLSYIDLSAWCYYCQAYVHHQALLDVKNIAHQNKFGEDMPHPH
The experiment in a line: Inhibition of human recombinant HDAC6 using Boc-lys(Ac)-AMC as substrate preincubated for 20 mins with substrate measured after 60 mins by fluorescence analysis.

pIC50: −log10 of the molar value.

The record followed here is ChEMBL document CHEMBL2046381, “Defining the mechanism of action and enzymatic selectivity of psammaplin A against its epigenetic targets” (J Med Chem, 2012).

Sequence of Histone deacetylase 1 (Q13547 whole entry): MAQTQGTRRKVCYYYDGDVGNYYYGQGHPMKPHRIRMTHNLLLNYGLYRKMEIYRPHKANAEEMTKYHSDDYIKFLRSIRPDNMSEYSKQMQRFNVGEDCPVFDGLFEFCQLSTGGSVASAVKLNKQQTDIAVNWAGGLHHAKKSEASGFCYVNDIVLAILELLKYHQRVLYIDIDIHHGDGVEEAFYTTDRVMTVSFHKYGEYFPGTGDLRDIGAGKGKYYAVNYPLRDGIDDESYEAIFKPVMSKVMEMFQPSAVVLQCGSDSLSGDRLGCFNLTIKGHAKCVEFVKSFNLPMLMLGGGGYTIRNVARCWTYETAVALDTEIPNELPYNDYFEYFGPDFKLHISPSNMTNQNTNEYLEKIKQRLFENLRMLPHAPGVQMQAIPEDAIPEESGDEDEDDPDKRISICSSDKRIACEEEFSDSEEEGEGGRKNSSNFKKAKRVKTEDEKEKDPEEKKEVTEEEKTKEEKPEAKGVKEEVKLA

Broadly, the GI50 is the concentration that inhibits growth by half. Low values mean more potent growth inhibition, high ones less potent growth inhibition. By pIC50 is commonly meant the negative decadic logarithm of the IC50, by convention in mol/L. `N/N=C(\Cc1ccc(O)c(Br)c1)C(=O)NCCS` returned a GI50 with MCF7 of 3.42 µM. In addition, the negative-log IC50 (pIC50) was 4.35 at Histone deacetylase 7, 8.30 at Histone deacetylase 1, 4.49 in experiment [1] and 6.00 in experiment [2].
